# Key:
# [1] = tested on: Ramos; assay: Antiproliferative activity against human Ramos cells at 1.25 to 40 uM by CCK-8 assay; format: functional, cell-based; details: TDE = time-dependent effect
# In short: (§1)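 CCK-8 viability assay. Cells were seeded at 3000/well in RPMI-1640 with 10% FBS at 37 °C, 5% CO2, for 4 h before treatment. Exposure was 72 h at five concentrations (1.25, 5, 10, 20, 40 µM), each in five replicates. Absorbance was read at 450 nm. IC50 came from dose-response curves, as the mean of at least three separate experiments.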
# [2] = tested on: Ramos; assay: Induction of apoptosis in human Ramos cells assessed as late apoptotic cells at 5 uM after 72 hrs by Annexin V-FITC/propidium iodide staining based flow cytometry (reference value: 0.5%); format: functional
# [3] = molecular target: T1, Tyrosine-protein kinase JAK3 (Homo sapiens, UniProt P52333); assay: Inhibition of recombinant N-terminal GST-tagged human JAK3 (781 to end residues) expressed in baculovirus infected Sf9 insect cells using Poly(4:1 Glu,Tyr) peptide substrate incubated for 60 mins by ADP-Glo luminescence assay
# T1 sequence (P52333 whole entry): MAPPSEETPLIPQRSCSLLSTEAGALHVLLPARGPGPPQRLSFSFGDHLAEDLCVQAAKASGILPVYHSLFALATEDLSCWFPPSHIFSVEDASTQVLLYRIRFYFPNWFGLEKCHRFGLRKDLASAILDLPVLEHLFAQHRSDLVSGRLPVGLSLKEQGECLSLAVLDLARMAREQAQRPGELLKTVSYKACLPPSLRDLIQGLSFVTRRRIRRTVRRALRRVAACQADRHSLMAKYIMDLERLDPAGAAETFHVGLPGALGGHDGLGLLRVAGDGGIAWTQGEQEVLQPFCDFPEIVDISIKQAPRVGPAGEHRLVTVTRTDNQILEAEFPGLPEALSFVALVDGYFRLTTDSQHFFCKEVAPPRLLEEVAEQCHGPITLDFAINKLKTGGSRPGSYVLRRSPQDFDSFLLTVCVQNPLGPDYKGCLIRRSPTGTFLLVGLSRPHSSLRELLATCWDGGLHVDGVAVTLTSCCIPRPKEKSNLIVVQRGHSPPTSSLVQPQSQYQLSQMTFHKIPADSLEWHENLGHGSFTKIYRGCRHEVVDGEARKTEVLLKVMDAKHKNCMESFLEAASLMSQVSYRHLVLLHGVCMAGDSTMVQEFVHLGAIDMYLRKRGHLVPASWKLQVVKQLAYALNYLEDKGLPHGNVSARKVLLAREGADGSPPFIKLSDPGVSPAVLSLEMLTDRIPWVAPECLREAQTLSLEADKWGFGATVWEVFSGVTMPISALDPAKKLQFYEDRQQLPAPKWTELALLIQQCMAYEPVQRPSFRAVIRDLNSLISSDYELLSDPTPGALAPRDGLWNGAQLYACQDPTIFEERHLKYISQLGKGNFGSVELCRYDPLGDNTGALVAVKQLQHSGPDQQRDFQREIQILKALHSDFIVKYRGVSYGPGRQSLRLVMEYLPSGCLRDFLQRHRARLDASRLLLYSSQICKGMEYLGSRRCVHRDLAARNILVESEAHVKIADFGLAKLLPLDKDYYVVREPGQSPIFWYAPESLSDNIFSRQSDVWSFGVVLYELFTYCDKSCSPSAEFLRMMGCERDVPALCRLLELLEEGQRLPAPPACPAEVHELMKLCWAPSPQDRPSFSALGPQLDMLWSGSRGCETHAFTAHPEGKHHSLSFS
# In short: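 ADP-Glo luminescent kinase assay. The kinase reaction ran 60 min at room temperature in 1× kinase buffer. ADP-Glo reagent was added to stop the reaction and deplete ATP, followed by 40 min at room temperature. Detection reagent then converted ADP to ATP for a luciferase readout, followed by 30 min at room temperature. Luminescence was integrated over 0.5–1 s, and IC50 came from curve fitting.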
# [4] = tested on: Raji; assay: Antiproliferative activity against human Raji cells after 72 hrs by CCK-8 assay; format: functional, cell-based; in short: as §1
# [5] = tested on: Ramos; assay: Antitumor activity against human Ramos cells xenografted in po dosed CB17/SCID mouse assessed as reduction in tumor growth administered as qd for 14 days; format: functional, organism-based
# In short: (§2)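 Female CB17/SCID mice, 5–6 weeks old and 20–25 g, received 3×10⁶ Ramos cells in 0.1 mL PBS subcutaneously in the right axilla. From day 3 after implantation, dosing was oral at 30 or 60 mg/kg for 14 days; vehicle controls got oral 25% PEG-400. Tumor volume was A×B²/2 from caliper diameters. Tumor weight was taken at sacrifice, and body weight was tracked. n = 5.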
# [6] = tested on: Ramos; assay: Induction of apoptosis in human Ramos cells assessed as early apoptotic cells at 5 uM after 72 hrs by Annexin V-FITC/propidium iodide staining based flow cytometry (reference value: 0.0%); format: functional
# [7] = molecular target: Tyrosine-protein kinase BTK (Homo sapiens, UniProt Q06187); assay: Inhibition of recombinant full-length N-terminal His-tagged human BTK expressed in baculovirus infected Sf9 insect cells using Poly(4:1 Glu,Tyr) peptide substrate incubated for 60 mins by ADP-Glo luminescence assay
# [8] = tested on: Mus musculus; assay: Toxicity in CB17/SCID mouse xenografted with Ramos cells assessed as change in body weight at 60 mg/kg, po qd for 14 days; format: organism-based; details: in vivo, 336 h; in short: as §2
# [9] = tested on: Ramos; assay: Induction of apoptosis in human Ramos cells assessed as necrotic cells at 10 uM after 72 hrs by Annexin V-FITC/propidium iodide staining based flow cytometry (reference value: 0.7%); format: functional
# [10] = tested on: Ramos; assay: Induction of apoptosis in human Ramos cells assessed as early apoptotic cells at 20 uM after 72 hrs by Annexin V-FITC/propidium iodide staining based flow cytometry (reference value: 0.0%); format: functional
# [11] = tested on: Ramos; assay: Induction of apoptosis in human Ramos cells assessed as necrotic cells at 20 uM after 72 hrs by Annexin V-FITC/propidium iodide staining based flow cytometry (reference value: 0.7%); format: functional
# Chain of Tyrosine-protein kinase BTK (Q06187 whole entry): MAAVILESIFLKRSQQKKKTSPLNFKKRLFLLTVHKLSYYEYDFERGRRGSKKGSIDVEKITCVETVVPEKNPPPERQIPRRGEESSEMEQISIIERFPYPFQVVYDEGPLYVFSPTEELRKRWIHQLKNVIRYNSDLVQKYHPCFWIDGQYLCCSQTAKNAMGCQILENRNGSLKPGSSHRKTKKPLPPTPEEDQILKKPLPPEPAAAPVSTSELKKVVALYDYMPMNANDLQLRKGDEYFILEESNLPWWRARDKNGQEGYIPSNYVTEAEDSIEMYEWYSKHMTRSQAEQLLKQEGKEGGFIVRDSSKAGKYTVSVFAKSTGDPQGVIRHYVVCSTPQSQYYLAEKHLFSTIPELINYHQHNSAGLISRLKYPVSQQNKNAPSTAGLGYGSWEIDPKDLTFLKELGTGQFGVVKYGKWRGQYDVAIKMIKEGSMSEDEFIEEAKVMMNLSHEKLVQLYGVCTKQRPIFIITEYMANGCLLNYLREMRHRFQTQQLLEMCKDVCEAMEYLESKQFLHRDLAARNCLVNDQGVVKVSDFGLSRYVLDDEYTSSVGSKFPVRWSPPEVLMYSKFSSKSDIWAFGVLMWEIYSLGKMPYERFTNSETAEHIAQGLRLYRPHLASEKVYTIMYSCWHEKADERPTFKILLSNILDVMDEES
IC50 [3] [nM],IC50 [4] [µM],IC50 [7] [nM],SMILES,Activity [1],Activity [2] [%],TGI [5],Activity [6] [%],Activity [8],Activity [9] [%],Activity [10] [%],Activity [11] [%]
8.34,8.89,0.8,C=CC(=O)Nc1cccc(Nc2nc(Nc3ccc(OCC(=O)N4CCOCC4)c(Cl)c3)ncc2Cl)c1,Tde,7,Dose-dependent effect,54.8,<= 5%,1.1,65.1,0.4
0.83,9.32,0.6,C=CC(=O)Nc1cccc(Nc2nc(Nc3ccc(OCCCN4CCOCC4)cc3)ncc2Cl)c1,Tde,8.2,Dose-dependent effect,50.8,<= 5%,2.7,61.6,3.5
